{"source": "paper PMC12178318", "about": "(Cancer, 2025)", "key": {"[1]": {"system": "patients with advanced solid tumors", "test": "Phase 1 safety and tolerability", "type": "in vivo, human", "settings": "any cycle, N = 36", "how_it_was_run": "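Adults (≥18 y) with locally advanced or metastatic solid tumours who had failed available therapy. They took oral test compound at 0.3–100 mg once daily alone for 28 days (cycle 0), then with IV anti-CCR4 antibody 1 mg/kg weekly (cycle 1) and every 2 weeks thereafter. AEs were coded by MedDRA 19.0 and graded by CTCAE 4.03, with relatedness judged by investigators. The DLT window was 56 days. Patients receiving any dose were counted as frequency and percentage.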"}, "[2]": {"system": "patients with mycosis fungoides or Sézary syndrome", "settings": "cited from earlier work"}, "[3]": {"settings": "184 mogamulizumab-treated patients, MAVORIC"}}}
{"substance": "mogamulizumab: recombinant, humanized monoclonal antibody of immunoglobulin G1-κ targeting CCR4", "values": [{"measurement": "IRRs related (TRAE) to the named drug, patients", "setting": "[1]", "result": 39, "unit": "%"}, {"measurement": "drug eruption related (TRAE) to the named drug, patients", "setting": "[1]", "result": 50, "unit": "%"}, {"measurement": "nausea related (TRAE) to the named drug, patients", "setting": "[1]", "result": 14, "unit": "%"}, {"measurement": "IRRs, patients", "setting": "[2]; [3]", "result": 33, "unit": "%"}, {"measurement": "drug eruptions, patients", "setting": "[2]; [3]", "result": 24, "unit": "%"}, {"measurement": "long-term responders who experienced drug eruptions", "setting": "[2]; post hoc analysis of MAVORIC", "result": 60, "unit": "%"}]}
